Assay results published in ChEMBL document CHEMBL4414577, “Discovery of Pyrrolo[2,3-b]pyridine (1,7-Dideazapurine) Nucleoside Analogues as Anti-Trypanosoma cruzi Agents” (J Med Chem, 2019).
Active and inactive are the calls of the source. The rule behind the calls is not given here.

Legend:
[1] = Drug metabolism in mouse liver microsomes assessed as CYP450-mediated metabolism by measuring parent compound remaining at 5 uM incubated for 15 mins in presence of NADPH by UPLC-MS analysis; type: ADME; conditions: read-out: Stability
Procedure, shortened: (§1)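 Compound incubated with male mouse, rat, dog or pooled human S9 fractions, with NADPH (phase I) or […], sampled at 0, 15, 30 and 60 min. Read-out is percent parent remaining. Two independent experiments of two biological replicates; diclofenac and fluconazole used as assay controls.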

[2] = Drug metabolism in mouse liver microsomes assessed as CYP450-mediated metabolism by measuring parent compound remaining at 5 uM incubated for 60 mins in presence of NADPH by UPLC-MS analysis; type: ADME; conditions: read-out: Stability
[3] = Drug metabolism in rat liver microsomes assessed as CYP450-mediated metabolism by measuring parent compound remaining at 5 uM measured immediately in presence of NADPH by UPLC-MS analysis; type: ADME; conditions: read-out: Stability; procedure, shortened: as §1
[4] = Drug metabolism in rat liver microsomes assessed as UGT-mediated metabolism by measuring compound remaining at 5 uM measured immediately in presence of UDPGA by UPLC-MS analysis; type: ADME; conditions: read-out: Stability; procedure, shortened: as §1
[5] = Drug metabolism in rat liver microsomes assessed as UGT-mediated metabolism by measuring compound remaining at 5 uM incubated for 30 mins in presence of UDPGA by UPLC-MS analysis; type: ADME; conditions: read-out: Stability; procedure, shortened: as §1
Cytochrome P450 [6] = biological target: T1, Cytochrome P450 (Homo sapiens, UniProt P04798+P05177+P05181+P08684+P10632+P10635+P11509+P11712+P13584+P20813+P20815+P20853+P24462+P24903+P33260+P33261+P51589+P78329+P98187+Q02928+Q08477+Q16678+Q16696+Q5TCH4+Q6VVX0+Q7Z449+Q8TAV3+Q96SQ9+Q9HB55); experiment: Drug metabolism in human liver S9 fraction assessed as CYP450-mediated metabolism by measuring parent compound remaining at 5 uM measured immediately in presence of NADPH by UPLC-MS analysis; type: ADME, subcellular; conditions: read-out: Stability; procedure, shortened: as §1
Cytochrome P450 [7] = biological target: T1, Cytochrome P450; experiment: Drug metabolism in human liver S9 fraction assessed as CYP450-mediated metabolism by measuring parent compound remaining at 5 uM incubated for 30 mins in presence of NADPH by UPLC-MS analysis; type: ADME, subcellular; conditions: read-out: Stability; procedure, shortened: as §1
Trypanosoma cruzi [8] = experiment: In vivo antitrypanosomal activity against Trypanosoma cruzi Y trypomastigotes infected in Swiss mouse assessed as mouse survival at 25 mg/kg, po administered twice daily via gavage for 5 days starting from 5 days post-infection and measured daily up to 40 days post-infection; type: functional, organism-based
Procedure, shortened: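 Male Swiss Webster mice (18-20 g, 4-5 weeks) infected i.p. with 10⁴ Y-strain bloodstream trypomastigotes; six per group. Oral gavage from 5 dpi for 5 consecutive days: test compound at 25 mg/kg b.i.d. (2.0 mg/mL in 10% EtOH, 0.1 M citrate pH 3.02), benznidazole at 100 mg/kg s.i.d. Parasites counted in 5 μL tail blood to 30 dpi; mortality followed daily to 40 dpi.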

Trypanosoma cruzi [9] = experiment: In vivo antitrypanosomal activity against Trypanosoma cruzi Y trypomastigotes infected in Swiss mouse assessed as reduction in parasitemia at 25 mg/kg, po administered twice daily for 5 days with 2 days interval for 3 cycles and measured 9 days post-infection by light microscopy relative to control; type: functional; set-up: scale not given: the % may be the effect or the level left
Procedure, shortened: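 Male Swiss Webster mice infected i.p. with 10⁴ Y-strain bloodstream trypomastigotes; six per group. Oral gavage from 5 dpi for 15 days (three 5-day rounds, 2 days off): test compound 25 mg/kg b.i.d., benznidazole 100 mg/kg s.i.d. Parasites counted in 5 μL tail blood to 30 dpi; mortality followed to 53 dpi.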

Trypanosoma cruzi [10] = experiment: Antitrypanosomal activity against bloodstream form of Trypanosoma cruzi Y trypomastigotes measured after 24 hrs by Neubauer chamber-based light microscopic analysis; type: functional, organism-based
[11] = Cytotoxicity against Swiss mouse primary cardiac cells assessed as reduction in cell viability incubated for 24 hrs by PrestoBlue dye based colorimetry

remaining at 0.25 h, 5 µM [1]: 96%
remaining at 1 h, 5 µM [2]: 94%
remaining at 0 min, 5 µM [3]: 100%
remaining at 0 min, 5 µM [4]: 100%
remaining at 0.5 h, 5 µM [5]: 94%
remaining at 0 min, 5 µM (Cytochrome P450 [6]): 100%
remaining at 0.5 h, 5 µM (Cytochrome P450 [7]): 96%
EC50 (Trypanosoma cruzi [10]): > 70 µM
SMILES: Nc1ccnc2c1c(I)cn2[C@@H]1O[C@H](CO)[C@@H](O)[C@H]1O
Activity (Trypanosoma cruzi [8]): Active
Activity (Trypanosoma cruzi [9]): 100%
EC50 [11]: > 400 µM
